Source: ChEMBL document CHEMBL1772977, “Synthesis and biological evaluation of novel 4-benzylpiperazine ligands for sigma-1 receptor imaging” (Bioorg Med Chem, 2011)

Key:
Lung [1] = assay: Biodistribution in ICR mouse lung at 1 uCi, iv after 60 mins postinjection; format: ADME, organism-based; conditions: in vivo, 1 h
Method in brief: (§1)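 Female ICR mice (18–22 g, n = 5) received HPLC-purified radiotracer by tail vein (0.1 mL). They were killed by cervical fracture at the stated times. Blood and organs were removed, weighed and gamma-counted. Uptake expressed as percent injected dose per gram of tissue (%ID/g), given as mean with SD.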

Heart [2] = assay: Biodistribution in ICR mouse heart at 1 uCi, iv after 15 mins postinjection; format: ADME, organism-based; conditions: in vivo, 0.25 h; method in brief: as §1
Mus musculus = assay: Biodistribution in ICR mouse small intestine at 1 uCi, iv after 240 mins postinjection; format: ADME, organism-based; conditions: in vivo, 4 h; method in brief: as §1
Blood [3] = assay: Biodistribution in ICR mouse blood at 1 uCi, iv after 120 mins postinjection; format: ADME, organism-based; conditions: in vivo, 2 h; method in brief: as §1
Stomach [4] = assay: Biodistribution in ICR mouse stomach at 1 uCi, iv measured per organ after 240 mins postinjection; format: ADME, organism-based; conditions: in vivo, 4 h
Thyroid gland [5] = assay: Biodistribution in ICR mouse thyroid at 1 uCi, iv after 120 mins postinjection; format: ADME, organism-based; conditions: in vivo, 2 h
Method in brief: (§2)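 Female ICR mice (18–22 g, n = 5) received HPLC-purified radioiodinated tracer by tail vein (0.1 mL, 1 µCi). They were killed by cervical fracture at 15, 30, 60, 120 or 240 min post-injection. Blood and organs were removed, weighed and gamma-counted. Uptake is expressed as %ID/g, mean ± SD, n = 4–5.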

Blood [6] = assay: Biodistribution in ICR mouse blood at 1 uCi, iv after 15 mins postinjection; format: ADME, organism-based; conditions: in vivo, 0.25 h; method in brief: as §1
Muscle tissue [7] = assay: Biodistribution in ICR mouse muscle at 1 uCi, iv after 120 mins postinjection; format: ADME, organism-based; conditions: in vivo, 2 h; method in brief: as §1
Lung [8] = assay: Biodistribution in ICR mouse lung at 1 uCi, iv after 30 mins postinjection; format: ADME, organism-based; conditions: in vivo, 0.5 h; method in brief: as §1
Thyroid gland [9] = assay: Biodistribution in ICR mouse thyroid at 1 uCi, iv after 30 mins postinjection; format: ADME, organism-based; conditions: in vivo, 0.5 h; method in brief: as §2
Lung [10] = assay: Biodistribution in ICR mouse lung at 1 uCi, iv after 120 mins postinjection; format: ADME, organism-based; conditions: in vivo, 2 h; method in brief: as §1
Muscle tissue [11] = assay: Biodistribution in ICR mouse muscle at 1 uCi, iv after 30 mins postinjection; format: ADME, organism-based; conditions: in vivo, 0.5 h; method in brief: as §1
Kidney [12] = assay: Biodistribution in ICR mouse kidney at 1 uCi, iv after 240 mins postinjection; format: ADME, organism-based; conditions: in vivo, 4 h; method in brief: as §1
Stomach [13] = assay: Biodistribution in ICR mouse stomach at 1 uCi, iv measured per organ after 30 mins postinjection; format: ADME, organism-based; conditions: in vivo, 0.5 h
Blood [14] = assay: Biodistribution in ICR mouse blood at 1 uCi, iv after 30 mins postinjection; format: ADME, organism-based; conditions: in vivo, 0.5 h; method in brief: as §1
Muscle tissue [15] = assay: Biodistribution in ICR mouse muscle at 1 uCi, iv after 240 mins postinjection; format: ADME, organism-based; conditions: in vivo, 4 h; method in brief: as §1
Liver [16] = assay: Biodistribution in ICR mouse liver at 1 uCi, iv after 120 mins postinjection; format: ADME, organism-based; conditions: in vivo, 2 h; method in brief: as §1
Kidney [17] = assay: Biodistribution in ICR mouse kidney at 1 uCi, iv after 15 mins postinjection; format: ADME, organism-based; conditions: in vivo, 0.25 h; method in brief: as §1
[18] = 1-Octanol-sodium phosphate buffer distribution coefficient, log D of the compound at pH 7.4; format: physicochemical
Method in brief: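 Shake-flask partition of HPLC-purified radiotracer between 1-octanol and 0.05 mol/L sodium phosphate buffer pH 7.4, phases mutually pre-saturated (3 mL each). […] Octanol layer re-distributed until values were consistent. Triplicate, repeated three times.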

Stomach [19] = assay: Biodistribution in ICR mouse stomach at 1 uCi, iv measured per organ after 60 mins postinjection; format: ADME, organism-based; conditions: in vivo, 1 h; method in brief: as §2
Kidney [20] = assay: Biodistribution in ICR mouse kidney at 1 uCi, iv after 30 mins postinjection; format: ADME, organism-based; conditions: in vivo, 0.5 h; method in brief: as §1
Muscle tissue [21] = assay: Biodistribution in ICR mouse muscle at 1 uCi, iv after 60 mins postinjection; format: ADME, organism-based; conditions: in vivo, 1 h; method in brief: as §1
Heart [22] = assay: Biodistribution in ICR mouse heart at 1 uCi, iv after 60 mins postinjection; format: ADME, organism-based; conditions: in vivo, 1 h; method in brief: as §1
Spleen = assay: Biodistribution in ICR mouse spleen at 1 uCi, iv after 240 mins postinjection; format: ADME, organism-based; conditions: in vivo, 4 h; method in brief: as §1
Liver [23] = assay: Biodistribution in ICR mouse liver at 1 uCi, iv after 30 mins postinjection; format: ADME, organism-based; conditions: in vivo, 0.5 h; method in brief: as §1
Kidney [24] = assay: Biodistribution in ICR mouse kidney at 1 uCi, iv after 60 mins postinjection; format: ADME, organism-based; conditions: in vivo, 1 h; method in brief: as §1
Blood [25] = assay: Biodistribution in ICR mouse blood at 1 uCi, iv after 240 mins postinjection; format: ADME, organism-based; conditions: in vivo, 4 h; method in brief: as §1
Brain = assay: Biodistribution in ICR mouse brain at 1 uCi, iv after 15 mins postinjection; format: ADME, organism-based; conditions: in vivo, 0.25 h; method in brief: as §1

[125I]c1ccc(CN2CCN(Cc3ccc4c(c3)OCO4)CC2)cc1
Drug uptake (Lung [1]): 6.29 % ID/g | Drug uptake (Heart [2]): 3.98 % ID/g | Drug uptake (Mus musculus): 10.95 % ID/g | Drug uptake (Blood [3]): 0.77 % ID/g | Drug uptake (Stomach [4]): 1.68 %ID | Drug uptake (Thyroid gland [5]): 1.4 % ID/g | Drug uptake (Blood [6]): 1.34 % ID/g | Drug uptake (Muscle tissue [7]): 1.06 % ID/g | Drug uptake (Lung [8]): 8.7 % ID/g | Drug uptake (Thyroid gland [9]): 2.3 % ID/g | Drug uptake (Lung [10]): 4.91 % ID/g | Drug uptake (Muscle tissue [11]): 1.78 % ID/g | Drug uptake (Kidney [12]): 6.89 % ID/g | Drug uptake (Stomach [13]): 2.12 %ID | Drug uptake (Blood [14]): 0.88 % ID/g | Drug uptake (Muscle tissue [15]): 0.72 % ID/g | Drug uptake (Liver [16]): 5.08 % ID/g | Drug uptake (Kidney [17]): 12.72 % ID/g | logD [18]: 2.98 | Drug uptake (Stomach [19]): 1.78 %ID | Drug uptake (Kidney [20]): 9.65 % ID/g | Drug uptake (Muscle tissue [21]): 1.5 % ID/g | Drug uptake (Heart [22]): 1.71 % ID/g | Drug uptake (Spleen): 2.83 % ID/g | Drug uptake (Liver [23]): 6.39 % ID/g | Drug uptake (Kidney [24]): 8.73 % ID/g | Drug uptake (Blood [25]): 0.72 % ID/g | Drug uptake (Brain): 5.03 % ID/g
